The values below come from PMC9543358 (British Journal of Clinical Pharmacology, 2022).

Series [1] can be described thus: Population pharmacokinetic model of cabotegravir plasma concentrations. Particulars: for IIV of CL/F / IIV of F1 / IIV of KALA / IIV of KAoral / IIV of V2/F: interindividual variability; for Smoke on CL/F (fractional change of CL/F in current smokers): current smoker. In kind it is in vivo, human. The procedure, abridged:
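Human plasma concentrations (23 926 from 1647 adults, HIV‑1‑infected and uninfected, 16 phase 1–3 studies; oral 10–60 mg, IM 200–800 mg) of the test compound were fitted in NONMEM (FOCE with interaction). The model was two‑compartment with first‑order oral and IM absorption and elimination, with a weight power function (shared exponents) on clearances and volumes. BQL data were handled by likelihood, with IOV on KALA/F1.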

The conditions of series [2]: cited from earlier work.
The next series deals with albumin in human plasma. Particulars: cited from earlier work.
The subject of another series is HIV. Particulars: cited from earlier work.
The conditions of series [3]: cited from earlier work. This is another data set of the same source.
For series [4] the following is noted: cited from earlier work. The source holds these as a separate data set.
Setting [5] is: base model, typical subject of 76.6 kg.

As usually defined, the Vd/F is the volume of distribution divided by bioavailability. In the case of `C[C@H]1CO[C@@H]2Cn3cc(C(=O)NCc4ccc(F)cc4F)c(=O)c(O)c3C(=O)N12` [CAB, Cabotegravir], in series [1] (base model), the “IIV of CL/F” value worked out at 24.9%, the “IIV of F1” value is recorded as 17.2%, the “IIV of KALA” value is 71.4% and the “IIV of KAoral” value amounted to 61.4%. For the same compound, the “IIV of V2/F” value in series [1] (base model) was found to be 22.6%. For the same compound, in series [1] (base model, power function of baseline body weight), the “BWT on V2/F and V3/F (exponent)” value stood at 0.675. Besides, in series [1] (setting [5]), the “CL/F, apparent central clearance” value was found to be 0.16 L/h; the “KALA, absorption rate constant for LA IM injection” value stood at 0.000642 h⁻¹; the “KAoral, absorption rate constant for oral tablet” value was 1.12 h⁻¹. The “race and age as covariates of PK” value in series [1] (covariate evaluation, final model) was “not significant covariates”. Further, in series [1] (final model), the “BWT on V2/F and V3/F (exponent)” value stood at 0.702; the “KALA lower in females than males” value is reported as 50.9%; the “KALA lower in subjects with BMI of 32.5 kg/m^2 (90th percentile) than BMI of 20.9 kg/m^2 (10th percentile)” value is given as 28.6%; the “KAoral, absorption rate constant for oral tablet” value stood at 1.41 h⁻¹. Besides, in series [1] (final model), the “Smoke on CL/F (fractional change of CL/F in current smokers)” value worked out at 17.4%, the “IIV of CL/F” value worked out at 23.3%, the “IIV of F1” value is on record as 17.4% and the “IIV of KALA” value turned out to be 57.9%. In series [1] (final model), the “IIV of KAoral” value came out at 89.4% and the “IIV of V2/F” value is reported as 20.3%. Besides, the “BMI exponent on KALA” value in series [1] (final model, BMI/25.4) is −0.766. Besides, the “CL/F, apparent central clearance” value in series [1] (final model, BWT 76.6 kg, not current smoker) is recorded as 0.151 L/h. Also, the “Smoke on CL/F (fractional change of CL/F in current smokers)” value in series [1] (final model, listed as cabotegravir) came to 17.4%. The “Female on KALA (fractional change)” value in series [1] (final model, female vs male) is −50.9%. For the same compound, in series [1] (final model, male, unsplit injection, BMI 25.4, needle length 1.5 inch), the “KALA, absorption rate constant for LA IM injection” value was found to be 0.000733 h⁻¹. Moreover, the “NDL exponent on KALA” value in series [1] (final model, needle length/1.5 inch) amounted to 0.478. The Vd/F in series [1] (human, plasma, other: oral tablet and LA IM injection, modelled together, V2/F, apparent central compartment volume of distribution, base model, typical subject of 76.6 kg) was 5.5 L. The “dose proportionality of exposure” value in series [1] (oral 10 to 60 mg, LA 200 to 800 mg) is “dose proportional”. In series [2] (following oral dosing), the apparent clearance is listed as 0.21 L/h and the “apparent volume of distribution” value was 12.3 L. For the same compound, in series [2] (hepatic metabolism), the route of elimination entry was “hepatic metabolism via UGT1A1 with a minor component by UGT1A9”. Further, in the series on albumin in human plasma, the “binding in human plasma (primarily to albumin)” value is > 99%. The “PA‐IC90, in vitro protein‐adjusted concentration resulting in 90% of the maximum inhibition of viral growth” value with HIV was 0.166 µg/mL. For the same compound, in series [3], the permeability classification entry is “high permeability” and the solubility classification result is “low solubility”.

For the compound `C[C@@H]1CCO[C@H]2Cn3cc(C(=O)NCc4ccc(F)cc4F)c(=O)c(O)c3C(=O)N12` [DTG, dolutegravir], in series [4], the “CL/F higher in current smokers” value is given as 16% and the “estimated absolute oral bioavailability higher in females than in males” value is reported as 21%.
